These results are taken from PMC10230191 (RSC Advances, 2023).

Series [1] is described as follows: Cytotoxicity in HepG2.2.15 cells. It is filed as cell-based. The note with it: human. In short, it runs like this: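 Cells plated at 2 × 10^3 per well, exposed continuously to test compound for 14 days; viable cells counted by CCK-8 relative to no-compound controls to give CC50.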
Series [2] has as its system HBV. The series can be described thus: Anti-HBV assay in HBV-producing HepG2 2.2.15 cells. It is filed as cell-based, hepatitis B virus. As to conditions: for EC50: Hepatitis B virus, HepG2 2.2.15, 336 h, read-out: EC50 (nM) against HBV. A digest of the protocol: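 […] cells seeded at 4 × 10^3 per well with a range of test-compound concentrations; medium and compound renewed on days 3 and 7. On day 14, total cellular DNA was extracted and HBV genomes quantified by real-time PCR (95 °C 10 min; 50 cycles of 95 °C 10 s, 60 °C 1 min). Copies were derived from CT against 10-fold HBV plasmid dilutions, compared with no-compound controls, and EC50 was obtained by linear forecast.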

The molecule `N#C[C@]1(CO)/C(=C/F)[C@@H](n2cnc3c(=O)[nH]c(N)nc32)C[C@@H]1O` [(Z)-6, (1S,3S,5S,Z)-3-(2-Amino-6-oxo-1,6-dihydro-9H-purin-9-yl)-2-(fluoromethylene)-5-hydroxy-1-(hydroxymethyl)cyclopentane-1-carbonitrile] had a CC50 at 14 days in series [1] of over 100000 nM. Moreover, the “times lower anti-HBV activity compared to compound (E)-6” value in series [2] (HepG2 2.2.15 cells, relative to (E)-6) is recorded as about 500 times. Moreover, the EC50 in series [2] was 585 ± 358 nM.

Take `C=C1[C@H](CO)[C@@H](O)C[C@@H]1n1cnc2c(=O)[nH]c(N)nc21` [Compound 1, entecavir, reference compound]: half-maximal cytotoxicity in series [1] (CC50 at 14 days) was put at 63000 nM. The EC50 in series [2] is 2.3 ± 0.6 nM.

In series [1], `N#C[C@]1(CO)O[C@@H](n2cnc3c(=O)[nH]c(N)nc32)C[C@@H]1O` [Compound 2, 4′-cyano-deoxyguanosine, reference compound] came in with a CC50 at 14 days of 3000 ± 200 nM. The EC50 in series [2] turned out to be 0.3 ± 0.1 nM.

With `N#C[C@]1(CO)/C(=C\F)[C@@H](n2cnc3c(=O)[nH]c(N)nc32)C[C@@H]1O` [Compound (E)-6, (1S,3S,5S,E)-3-(2-Amino-6-oxo-1,6-dihydro-9H-purin-9-yl)-2-(fluoromethylene)-5-hydroxy-1-(hydroxymethyl)cyclopentane-1-carbonitrile], in series [1], the CC50 at 14 days worked out at 93000 nM. Moreover, the EC50 in series [2] came to 1.2 ± 0.7 nM.

What is called CC50 is the concentration giving 50% cytotoxicity. The term EC50 denotes the concentration that produces a half-maximal response.
